ChEMBL document CHEMBL3259545, “Novel pyrrolobenzoxaboroles: design, synthesis, and biological evaluation against Trypanosoma brucei” (Eur J Med Chem, 2014)
Values after ≈ are worked out from the molar mass of the structure shown. Active and inactive are the calls of the source. The rule behind the calls is not given here.

Tests used:
L929 = assay: Cytotoxicity against mouse L929 cells assessed as cell viability after 72 hrs by alamar blue assay; assay type: cell-based; conditions: L929, 72 h
Procedure, shortened: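 L929 mouse fibroblasts grown in DMEM with 10% FBS and 1% penicillin/streptomycin, kept sub-confluent. Seeded from a 1 × 10⁴/mL suspension, attached overnight, then medium renewed and DMSO-diluted compounds added. Incubated 72 h at 37 °C, 5% CO₂. Resazurin added for another 3–4 h, fluorescence read at ex 544/em 590 nm.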

[1] = system: Trypanosoma brucei brucei; assay: Antitrypanosomal activity against Trypanosoma brucei brucei 427 after 72 hrs by alamar blue assay; assay type: functional, organism-based; conditions: Trypanosoma brucei, 427, 72 h
Procedure, shortened: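 Bloodstream T. b. brucei 427 kept in log phase in HMI-9 with 10% FBS, 10% Serum Plus and penicillin/streptomycin, subcultured every 2–3 days. Final density 1.0 × 10⁵/mL with 0.4% DMSO, exposed to serially diluted compounds for 72 h at 37 °C, 5% CO₂. Resazurin added for another 2–4 h, fluorescence read at ex 544/em 590 nm. IC50 from sigmoidal fits of triplicate points.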

[2] = system: Trypanosoma brucei brucei; assay: Trypanocidal activity against bloodstream stage of Trypanosoma brucei brucei infected in acute BALB/c mouse assessed as animal survival rate at 50 mg/kg, ip bid administered for 5 days initiated 24 hrs post infection; assay type: functional; conditions: route intraperitoneal
Procedure, shortened: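 Female BALB/c mice infected i.p. with 600 T. b. brucei 221 bloodstream parasites; from 24 h post-infection, dosed 50 mg/kg i.p. twice daily for 5 days in 5% ethanol/45% sterile deionized water/50% PEG400. Parasitaemia was checked on trypan-blue-stained tail-vein blood smears every other day for 10 days, then weekly; survival was followed to day 30.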

[3] = system: Trypanosoma brucei brucei; assay: Trypanocidal activity against bloodstream stage of Trypanosoma brucei brucei infected in acute BALB/c mouse assessed as clearance of blood parasite on day 30 at 50 mg/kg, ip bid administered for 5 days initiated 24 hrs post infection; assay type: functional; conditions: route intraperitoneal
Procedure, shortened: (§1)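 Female BALB/c mice infected i.p. with 600 T. b. brucei 221 parasites. Starting 24 h after infection, compounds were given i.p. at 50 mg/kg twice daily for 5 days, in 5% ethanol/45% water/50% PEG400. Untreated mice served as controls. Parasitemia was checked by trypan-blue-stained tail-vein blood smears every other day for ten days, then weekly, with survival followed to day 30.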

[4] = system: Trypanosoma brucei brucei; assay: Trypanocidal activity against bloodstream stage of Trypanosoma brucei brucei infected in acute BALB/c mouse assessed as extension of animal survival at 50 mg/kg, ip bid administered for 5 days initiated 24 hrs post infection; assay type: functional, organism-based; set-up: dose 50 mg/kg; procedure, shortened: as §1

Structure (SMILES) | IC50 (L929) [µg/mL] | IC50 [1] [µg/mL] | survival at 50 mg/kg [2] [%] | Activity [3] [%] | Activity [4]
O=C(c1ccn(-c2ccc3c(c2)B(O)OC3)c1)C1CCCCC1 | > 10 | 0.13 (≈ 0.42 µM) |  |  | 
OB1OCc2ccc(-n3cccc3Sc3ccc(Cl)cc3)cc21 | > 10 | 1.16 (≈ 3.4 µM) |  |  | 
CC(=O)c1ccn(-c2ccc3c(c2)B(O)OC3)c1 | > 10 | 0.56 (≈ 2.32 µM) |  |  | 
OB1OCc2ccc(-n3cccc3Sc3ccc(Cl)c(Cl)c3)cc21 | > 10 | > 5 |  |  | 
O=C(c1ccccc1)c1ccn(-c2ccc3c(c2)C(O)OC3)c1 (configuration not stated) | 8.18 (≈ 26.8 µM) | > 5 |  |  | 
O=C(c1ccn(-c2ccc3c(c2)B(O)OC3)c1)c1ccccc1Cl | > 10 | 0.28 (≈ 0.829 µM) |  |  | 
OB1OCc2ccc(-n3cc(Sc4ccc(F)cc4)c4ccccc43)cc21 | > 10 | > 5 |  |  | 
O=C(O)c1cccn1-c1ccc2c(c1)B(O)OC2 | > 10 | 0.13 (≈ 0.535 µM) |  |  | 
Cc1ccccc1C(=O)c1ccn(-c2ccc3c(c2)B(O)OC3)c1 | > 10 | 0.56 (≈ 1.77 µM) |  |  | 
COc1ccc(Sc2cn(-c3ccc4c(c3)B(O)OC4)c3ccccc23)cc1 | > 10 | > 5 |  |  | 
O=C(CCCN1C(=O)c2ccccc2C1=O)c1ccn(-c2ccc3c(c2)B(O)OC3)c1 | > 10 | 0.72 (≈ 1.74 µM) |  |  | 
COc1ccc(CNC(=O)c2cccn2-c2ccc3c(c2)B(O)OC3)cc1 | > 10 | 0.7 (≈ 1.93 µM) |  |  | 
OB1OCc2ccc(-n3ccc(Cc4ccccc4)c3)cc21 | > 10 | 2.17 (≈ 7.5 µM) |  |  | 
Cc1ccc(C(=O)c2ccn(-c3ccc4c(c3)B(O)OC4)c2)cc1 | > 10 | 0.08 (≈ 0.252 µM) |  |  | 
O=C(c1ccc(F)cc1)c1ccn(-c2ccc3c(c2)B(O)OC3)c1 | > 10 | 0.16 (≈ 0.498 µM) |  |  | 
O=C(Cc1ccccc1)c1ccn(-c2ccc3c(c2)B(O)OC3)c1 | > 10 | 0.29 (≈ 0.914 µM) |  |  | 
O=C(c1ccc(F)cc1)c1cccn1-c1ccc2c(c1)B(O)OC2 | > 10 | 0.4 (≈ 1.25 µM) |  |  | 
O=C(c1ccccc1)c1ccn(-c2ccc3c(c2)B(O)OC3)c1 | > 10 | 0.09 (≈ 0.297 µM) | 100 | 100 | 
O=C(NCc1ccccc1)c1cccn1-c1ccc2c(c1)B(O)OC2 | > 10 | 0.8 (≈ 2.41 µM) |  |  | 
OB1OCc2ccc(-n3cc(Sc4ccc(Cl)cc4)c4ccccc43)cc21 | > 10 | > 5 |  |  | 
OB1OCc2ccc(-n3cc(Sc4ccccc4O)c4ccccc43)cc21 | > 10 | > 5 |  |  | 

Structure (SMILES) | IC50 (L929) [µg/mL] | IC50 [1] [µg/mL] | survival at 50 mg/kg [2] [%] | Activity [3] [%] | Activity [4]
O=C(c1ccn(-c2ccc3c(c2)B(O)OC3)c1)c1ccc(Cl)cc1Cl | > 10 | 1.12 (≈ 3.01 µM) |  |  | 
OB1OCc2ccc(-n3cccc3)cc21 | > 10 | 1.98 (≈ 9.95 µM) |  |  | 
O=C(c1ccc(Cl)cc1Cl)c1cccn1-c1ccc2c(c1)B(O)OC2 | > 10 | 1.43 (≈ 3.84 µM) |  |  | 
O=[N+]([O-])c1ccc(Sc2cn(-c3ccc4c(c3)B(O)OC4)c3ccccc23)cc1 | > 10 | > 5 |  |  | 
CNC(=O)c1cccn1-c1ccc2c(c1)B(O)OC2 | > 10 | 0.86 (≈ 3.36 µM) |  |  | 
CCNC(=O)c1cccn1-c1ccc2c(c1)B(O)OC2 | > 10 | 1.85 (≈ 6.85 µM) |  |  | 
CCCNC(=O)c1cccn1-c1ccc2c(c1)B(O)OC2 | > 10 | 3.21 (≈ 11.3 µM) |  |  | 
NCc1ccc(C(=O)c2ccn(-c3ccc4c(c3)B(O)OC4)c2)cc1 | > 10 | 0.18 (≈ 0.542 µM) |  |  | 
O=C(NCCc1ccccc1)c1cccn1-c1ccc2c(c1)B(O)OC2 | > 10 | 0.68 (≈ 1.96 µM) |  |  | 
O=C(NC1CCCCC1)c1cccn1-c1ccc2c(c1)B(O)OC2 | > 10 | 2.85 (≈ 8.79 µM) |  |  | 
O=C(c1ccccc1)c1ccn(-c2ccccc2)c1 | > 10 | > 5 |  |  | 
CCc1ccc(C(=O)c2ccn(-c3ccc4c(c3)B(O)OC4)c2)cc1 | > 10 | 0.07 (≈ 0.211 µM) |  |  | Active
OB1OCc2ccc(-n3ccc4ccccc43)cc21 | > 10 | > 5 |  |  | 
O=C(c1ccccc1)c1cccn1-c1ccc2c(c1)B(O)OC2 | > 10 | 0.34 (≈ 1.12 µM) |  |  | 
OB1OCc2ccc(-n3cc(Sc4ccc(O)cc4)c4ccccc43)cc21 | > 10 | > 5 |  |  | 
O=C(c1cccc(Cl)c1)c1ccn(-c2ccc3c(c2)B(O)OC3)c1 | > 10 | 0.35 (≈ 1.04 µM) |  |  | 
OB1OCc2ccc(-n3cc(Sc4cccc(Cl)c4)c4ccccc43)cc21 | > 10 | > 5 |  |  | 
CC(=O)OCc1ccc(C(=O)c2ccn(-c3ccc4c(c3)B(O)OC4)c2)cc1 | 10 (≈ 26.7 µM) | 0.03 (≈ 0.08 µM) |  |  | 
COc1ccccc1C(=O)c1ccn(-c2ccc3c(c2)B(O)OC3)c1 | > 10 | 0.17 (≈ 0.51 µM) |  |  | 
Nc1ccc(C(=O)c2ccn(-c3ccc4c(c3)B(O)OC4)c2)cc1 | 3.9 (≈ 12.3 µM) | 0.03 (≈ 0.0943 µM) | 100 | 100 | 
O=C(CCc1ccccc1)c1ccn(-c2ccc3c(c2)B(O)OC3)c1 | > 10 | 0.19 (≈ 0.574 µM) |  |  | 

Structure (SMILES) | IC50 (L929) [µg/mL] | IC50 [1] [µg/mL] | survival at 50 mg/kg [2] [%] | Activity [3] [%] | Activity [4]
Cc1cccc(C(=O)c2ccn(-c3ccc4c(c3)B(O)OC4)c2)c1 | > 10 | 0.09 (≈ 0.284 µM) |  |  | 
CCCCCC(=O)c1ccn(-c2ccc3c(c2)B(O)OC3)c1 | > 10 | 0.09 (≈ 0.303 µM) |  |  | 
O=C(c1ccn(-c2ccc3c(c2)B(O)OC3)c1)c1cccs1 | > 10 | 0.08 (≈ 0.259 µM) |  |  | 
O=C(c1ccc(O)cc1)c1ccn(-c2ccc3c(c2)B(O)OC3)c1 | > 10 | 0.06 (≈ 0.188 µM) |  |  | Active
OB1OCc2ccc(-n3cc(Sc4ccc(Cl)c(Cl)c4)c4ccccc43)cc21 | > 10 | > 5 |  |  | 
COc1ccc(S(=O)(=O)c2cn(-c3ccc4c(c3)B(O)OC4)c3ccccc23)cc1 | > 10 | > 5 |  |  | 
OB1OCc2ccc(-n3cc(Sc4ccc5ccccc5c4)c4ccccc43)cc21 | > 10 | > 5 |  |  | 
Cc1ccsc1C(=O)c1ccn(-c2ccc3c(c2)B(O)OC3)c1 | > 10 | 0.11 (≈ 0.34 µM) |  |  | 
COc1cc(C(=O)c2ccn(-c3ccc4c(c3)B(O)OC4)c2)cc(OC)c1OC | 1.15 (≈ 2.92 µM) | 0.16 (≈ 0.407 µM) |  |  | 
CC(=O)c1cccn1-c1ccc2c(c1)B(O)OC2 | > 10 | 0.69 (≈ 2.86 µM) |  |  | 
Cc1ccc(C(=O)c2ccn(-c3ccc4c(c3)B(O)OC4)c2)s1 | > 10 | 0.07 (≈ 0.217 µM) | 100 | 100 | 
COc1ccc(C(=O)c2ccn(-c3ccc4c(c3)B(O)OC4)c2)cc1 | > 10 | 0.11 (≈ 0.33 µM) |  |  | 
O=C(c1ccn(-c2ccc3c(c2)B(O)OC3)c1)c1cccc2ccccc12 | 5.59 (≈ 15.8 µM) | 0.4 (≈ 1.13 µM) |  |  | 
O=C(c1ccc(Cl)cc1)c1ccn(-c2ccc3c(c2)B(O)OC3)c1 | > 10 | 0.21 (≈ 0.622 µM) |  |  | 
CCCC(=O)c1ccn(-c2ccc3c(c2)B(O)OC3)c1 | > 10 | 0.11 (≈ 0.409 µM) |  |  | 
COc1ccc([S+]([O-])c2cn(-c3ccc4c(c3)B(O)OC4)c3ccccc23)cc1 (configuration not stated) | > 10 | 1.56 (≈ 3.87 µM) |  |  | 
OB1OCc2ccc(-n3cccc3Sc3ccccc3Cl)cc21 | > 10 | 2.89 (≈ 8.46 µM) |  |  | 
O=C(c1ccccc1Cl)c1cccn1-c1ccc2c(c1)B(O)OC2 | > 10 | 0.7 (≈ 2.07 µM) |  |  | 
NCCCC(=O)c1ccn(-c2ccc3c(c2)B(O)OC3)c1 | > 10 | 4.02 (≈ 14.1 µM) |  |  | 
O=C(c1ccc(CO)cc1)c1ccn(-c2ccc3c(c2)B(O)OC3)c1 | 9.31 (≈ 27.9 µM) | 0.04 (≈ 0.12 µM) |  |  | 
